Columns and labels:
Mus musculus [1] = species on record: Mus musculus; test: Effective dose was tested for its ability to act as B-cell mitogens (mitogenicity); format: functional; conditions: read-out: ED50 (the source's name)
Method in brief: (§1)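 CBA/CaJ mouse spleen cells (1 × 10⁵/0.2 mL) exposed to graded compound concentrations, dissolved in water or DMSO and diluted in medium, for 24 h. [³H]thymidine then added for a further 24 h; incorporation by scintillation counting. ED50 and maximal response expressed relative to a concurrently run standard (loxoribine in most cases).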

Mus musculus [2] = species on record: Mus musculus; test: Percent of maximum response was tested for its ability to act as B-cell mitogens (mitogenicity); format: functional; method in brief: as §1
Mus musculus [3] = species on record: Mus musculus; test: Percent of maximum response was tested to augment the antibody response of B cells to sheep red blood cell challenge; format: functional
Method in brief: (§2)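 CBA/CaJ spleen cells depleted of T cells with anti-T cell monoclonal antibody (1:1000, 30 min, 4 °C) then complement (37 °C, 45 min). Cultured ± 0.1% SRBC antigen in serum-containing medium with compound from zero to 10⁻³ M for 4 d. Plaque-forming cells counted in agarose with guinea pig complement. ED50 and maximal response relative to a concurrent standard.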

Mus musculus [4] = species on record: Mus musculus; test: Augment antibody response of B cells to sheep red blood cell (SRBC) challenge (adjuvanticity); format: functional; conditions: read-out: ED50 (the source's name); method in brief: as §2
YAC-1 [5] = test: Tested for its ability to stimulate the natural killer (NK) response in murine in vitro cell assays; format: functional; conditions: Mus musculus, read-out: ED50 (the source's name)
YAC-1 [6] = test: Percent of maximum response was tested for its ability to stimulate the natural killer (NK) response in murine in vitro cell assays; format: functional, Mus musculus

SMILES: C=CCn1c(=O)n(C2CN(CCCC)CC(CO)O2)c2nc(N)nc(O)c21 (stereo unspecified)
- EC50 (Mus musculus [1]): 49 µM
- Max response (Mus musculus [2]): 52%
- Max response (Mus musculus [3]): 38%
- EC50 (Mus musculus [4]): 5 µM
- EC50 (YAC-1 [5]): 17 µM
- Max response (YAC-1 [6]): 94%
